# Active and inactive are the calls of the source. How the calls were made is not given here.
# Target: Muscarinic acetylcholine receptor M3 (Homo sapiens) (UniProt P20309)
# Assay: human M3 receptor potentiation, selectivity assay for M5 PAM project, CHO cells (AID 651922)
# Procedure, shortened: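 System: human M3-expressing CHO-K1 cells / Measure: % of maximal acetylcholine response / Reagent: acetylcholine at submaximal EC20 concentration / Detection: Fluo-4 fluorescence calcium mobilization measurement / Incubation: compound pre-incubation 1.5 min, acetylcholine stimulation 50 s, read at 25 °C / Medium: HEPES- and probenecid-supplemented HBSS, pH 7.4 / Doses: final DMSO 0.3% in assay wells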
# Muscarinic acetylcholine receptor M3 (Homo sapiens), sequence (P20309 whole entry, looked up): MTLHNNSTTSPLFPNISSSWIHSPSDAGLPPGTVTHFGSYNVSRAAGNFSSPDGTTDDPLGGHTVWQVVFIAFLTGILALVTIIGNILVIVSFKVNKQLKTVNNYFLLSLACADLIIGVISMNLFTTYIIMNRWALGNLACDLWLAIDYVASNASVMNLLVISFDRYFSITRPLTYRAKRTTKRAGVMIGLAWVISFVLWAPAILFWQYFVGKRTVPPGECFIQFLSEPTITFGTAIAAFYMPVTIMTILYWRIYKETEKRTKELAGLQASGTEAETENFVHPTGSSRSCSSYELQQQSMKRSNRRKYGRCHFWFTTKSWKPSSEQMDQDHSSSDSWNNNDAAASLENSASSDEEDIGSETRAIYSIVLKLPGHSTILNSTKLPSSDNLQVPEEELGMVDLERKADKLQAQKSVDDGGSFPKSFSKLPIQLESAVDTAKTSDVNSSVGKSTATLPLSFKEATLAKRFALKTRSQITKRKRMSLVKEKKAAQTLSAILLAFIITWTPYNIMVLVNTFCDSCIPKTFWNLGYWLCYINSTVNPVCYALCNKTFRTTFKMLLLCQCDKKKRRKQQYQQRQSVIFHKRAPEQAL
structure (smiles),measurement,value
O=C1C(=O)N(CCOc2ccccc2)c2ccc(OC(F)(F)F)cc21,outcome,inactive

# Reference: PubChem BioAssay AID651922 (Vanderbilt Specialized Chemistry Center, 2012)
